Measured values reported in ChEMBL document CHEMBL4138314, “Synthesis and Evaluation of N-Phenyl-3-sulfamoyl-benzamide Derivatives as Capsid Assembly Modulators Inhibiting Hepatitis B Virus (HBV)” (J Med Chem, 2018).
Converted amounts (≈) assume the structure as drawn. The source made the active and inactive calls. No cut-off for these calls is given here.

Legend:
[1] = Drug metabolism in human primary hepatocytes assessed as cleavage of N-phenylamide; format: ADME, cell-based, Hepatocyte
How it was run: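 Compound incubated with primary hepatocytes and checked for cleavage of the N-phenylamide bond.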

[2] = Drug metabolism in human liver microsomes at 1 uM after 15 mins by LC-MS/MS analysis; format: ADME, microsome; settings: read-out: Drug metabolism
How it was run: (§1)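 Compound incubated 15 min with human or mouse liver microsomes; stability expressed as percent turnover (metabolised) at 15 min.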

[3] = (§2) Cytotoxicity against human HepG2 cells after 4 to 6 days by resazurin assay; format: cell-based; settings: HepG2 cells
[4] = Drug metabolism in mouse liver microsomes at 1 uM after 15 mins by LC-MS/MS analysis; format: ADME, microsome; settings: read-out: Drug metabolism; how it was run: as §1
Hepatitis B virus [5] = test: Antiviral activity against Hepatitis B virus infected in human HepG2.117 cells assessed as inhibition of viral DNA level after 3 days by real time PCR; format: functional, organism-based; settings: HepG2.117, 72 h
[6] = Kinetic solubility of the compound at pH 7.4 after 4 hrs by UPLC-UV analysis; format: physicochemical; settings: buffer, read-out: Kinetic_solubility
HBV genotype D [7] = test: Antiviral activity against HBV genotype D infected in human HepG2.2.15 cells assessed as inhibition of viral DNA level treated twice for 3 days measured after 6 days by real time PCR; format: functional, organism-based; settings: for EC50: Hepatitis B virus; for Activity: hepatitis B virus genotype D
[8] = molecular target: Core antigen (Hepatitis B virus) (UniProt Q03732); test: Induction of HBV Maleimidyl BoDIPY-FL-labeled capsid Cp*150 mutant aggregation incubated for 30 mins measured every 10 secs for 30 mins by fluorescence quenching assay
Core antigen (Hepatitis B virus), sequence (Q03732 as listed by the source): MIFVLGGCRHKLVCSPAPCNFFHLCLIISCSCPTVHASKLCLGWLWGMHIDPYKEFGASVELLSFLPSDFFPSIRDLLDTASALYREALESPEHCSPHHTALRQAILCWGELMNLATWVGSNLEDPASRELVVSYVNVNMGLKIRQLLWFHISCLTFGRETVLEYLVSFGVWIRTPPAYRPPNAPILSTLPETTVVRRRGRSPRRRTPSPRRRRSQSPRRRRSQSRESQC

[9] = Cytotoxicity against human HepG2 cells after 4 days by resazurin assay; format: cell-based
Hepatitis B virus [10] = test: Induction of HBV capsid core protein CP149 aggregation assessed as ratio between area under the curve for observed amount of core dimer and area under the curve for aggregated core protein at 20 uM after 24 hrs by size exclusion chromatographic analysis
How it was run: (§3)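 Recombinant HBV core assembly domain (aa 1–149, Cp149) was incubated with compound at 20 µM for 24 h, with a no-compound control run in parallel. Size exclusion chromatography gave the ratio of Cp149 dimer AUC to aggregated Cp149 AUC.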

[11] = molecular target: 5-hydroxytryptamine receptor 2B (Homo sapiens, UniProt P41595); test: Antagonist activity at 5-HT2B (unknown origin); format: functional
5-hydroxytryptamine receptor 2B, sequence (P41595 whole entry): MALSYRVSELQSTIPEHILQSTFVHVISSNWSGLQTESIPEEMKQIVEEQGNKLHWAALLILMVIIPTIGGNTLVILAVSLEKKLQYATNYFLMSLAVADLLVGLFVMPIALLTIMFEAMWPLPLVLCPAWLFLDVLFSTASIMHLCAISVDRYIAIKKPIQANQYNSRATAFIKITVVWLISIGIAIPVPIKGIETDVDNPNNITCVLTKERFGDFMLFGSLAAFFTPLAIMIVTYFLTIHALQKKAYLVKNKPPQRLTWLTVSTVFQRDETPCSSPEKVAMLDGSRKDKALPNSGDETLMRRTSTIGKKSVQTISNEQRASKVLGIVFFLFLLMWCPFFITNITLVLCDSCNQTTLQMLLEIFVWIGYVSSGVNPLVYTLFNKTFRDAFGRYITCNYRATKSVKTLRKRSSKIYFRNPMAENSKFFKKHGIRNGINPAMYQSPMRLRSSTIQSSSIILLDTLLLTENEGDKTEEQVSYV
How it was run: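 Receptor/ion channel/transporter panel of 80 targets screened at 10 µM, giving percent effect at 5-HT2B; follow-up 5-HT2B functional testing in agonist and antagonist modes, with antagonist IC50 determined.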

HBV genotype D [12] = test: Antiviral activity against HBV genotype D infected in chimeric mouse with humanized liver assessed as log reduction in viral DNA level in serum at 0.03 mg/kg, po qd for 28 days by RT-PCR method; format: functional, hepatitis B virus genotype D
How it was run: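 HBV genotype D-infected chimeric mice with humanized liver (human hepatocyte replacement index ≥70%, judged by serum human albumin). Dosing was once daily for 28 days: test article 200 mg/kg s.c., entecavir 0.03 mg/kg oral as positive control, and oral saline as negative control. The read-out was serum HBV DNA (copies/mL), given as mean log change from baseline at day 29.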

HepG2 = test: as §2; format: cell-based; settings: hepg2
[13] = Cytotoxicity against human HepG2 cells after 6 days by resazurin assay; format: cell-based
Hepatitis B virus [14] = test: Induction of HBV capsid core protein CP149 aggregation assessed as large aberrant structure formation at 20 uM after 24 hrs by size exclusion chromatographic analysis; how it was run: as §3

Cc1cc(NC(=O)c2cccc(S(=O)(=O)NC3(C)COC3)c2)ccc1F
Drug metabolism [1]: Metabolite_Detected
metabolised at 0.25 h, 1 µM [2]: 7%
CC50 [3]: 47100 nM
metabolised at 0.25 h, 1 µM [4]: 65%
EC50 (Hepatitis B virus [5]): 300 nM
solubility kinetic at 4 h [6]: > 100 µM
EC50 (HBV genotype D [7]): 120 nM
Activity [8]: Active

O=C(Nc1ccc(F)cc1)c1cccc(C(=O)NC2CCCCC2)c1
metabolised at 0.25 h, 1 µM [2]: 56%
CC50 at 96 h [9]: > 100000 nM
Ratio (Hepatitis B virus [10]): 6.4
IC50 [11]: 90 nM
metabolised at 0.25 h, 1 µM [4]: 93%
EC50 (Hepatitis B virus [5]): > 25000 nM
solubility kinetic at 4 h [6]: < 0.4 µM
EC50 (HBV genotype D [7]): > 100000 nM

C=C1[C@H](CO)[C@@H](O)C[C@@H]1n1cnc2c(=O)[nH]c(N)nc21.O [ENTECAVIR]
log(activity) (HBV genotype D [12]): 3.03

CC(C)NS(=O)(=O)c1cccc(C(=O)Nc2ccc(F)c(F)c2)c1
metabolised at 0.25 h, 1 µM [2]: 18%
IC50 [11]: 230 nM
EC20 (HepG2): 1000 nM
metabolised at 0.25 h, 1 µM [4]: 60%
EC50 (Hepatitis B virus [5]): 400 nM
solubility kinetic at 4 h [6]: > 100 µM
EC50 (HBV genotype D [7]): 210 nM
Activity [8]: Active

O=C(Nc1ccccc1)c1cc(S(=O)(=O)N2CCCCC2)c(Cl)cc1Cl
CC50 at 144 h [13]: > 25000 nM
metabolised at 0.25 h, 1 µM [2]: 99%
Ratio (Hepatitis B virus [10]): 0.2
metabolised at 0.25 h, 1 µM [4]: 100%
solubility kinetic at 4 h [6]: 2 µM (≈ 0.827 µg/mL)
Activity (Hepatitis B virus [14]): inactive
EC50 (HBV genotype D [7]): 500 nM
Activity (HBV genotype D [7]): Dose-dependent effect
Activity [8]: Active

O=C(Nc1ccccc1)c1cccc(S(=O)(=O)NC2CCCC2)c1
CC50 at 144 h [13]: 27200 nM
metabolised at 0.25 h, 1 µM [2]: 94%
Ratio (Hepatitis B virus [10]): 0.3
metabolised at 0.25 h, 1 µM [4]: 98%
solubility kinetic at 4 h [6]: 91 µM (≈ 31.3 µg/mL)
Activity (Hepatitis B virus [14]): inactive
EC50 (HBV genotype D [7]): 600 nM
Activity (HBV genotype D [7]): Dose-dependent effect
Activity [8]: Active
